Results reported in ChEMBL document CHEMBL4130569, “Structure Optimization of Aloperine Derivatives as HIV-1 Entry Inhibitors” (ACS Med Chem Lett, 2017).
pEC50: −log10 of the molar value. Active and inactive are the calls of the source. No cut-off for these calls is given here.

How the values were obtained:
[1] = Cytotoxicity in human MT4 cells assessed as reduction of cell viability incubated for 3 days by CytoTox-Glo cytotoxicity assay; assay type: cell-based
[2] = test system: Human immunodeficiency virus 1; assay: Antiviral activity against HIV1 NL4-3 infected in human MT4 cells after 3 days by luciferase reporter gene assay; assay type: functional, organism-based; details: Human immunodeficiency virus 1, NL4-3, MT4, 72 h
Influenza A virus = assay: Antiviral activity against Influenza A virus (A/Puerto Rico/8/1934(H1N1)) infected in MDCK cells assessed as inhibition of virus-induced cytopathic effect incubated for 48 hrs by Cell-titer-Glo assay; assay type: functional, organism-based; details: for EC50: mdck
[3] = Cytotoxicity in MDCK cells assessed as reduction of cell viability incubated for 2 days by CytoTox-Glo cytotoxicity assay; assay type: cell-based, Canis lupus familiaris; details: dog
[4] = target: Envelope glycoprotein gp160 (Human immunodeficiency virus 1) (UniProt Q6QLK5); assay: Induction of conformational changes in HIV1 NLDH120 envelope glycoprotein gp120 transfected in COS cells assessed as increase in gp120 binding of monoclonal antibody 17b at 10 uM after 48 hrs by FACS; assay type: cell-based
[5] = test system: Human immunodeficiency virus 1; assay: Inhibition of HIV1-mediated cellular entry in HIV1 NL4-3 VPR-GFP infected human TZM-bl cells incubated for 2 hrs by confocal microscopy; assay type: functional, organism-based
In short: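 TZM-bl cells were infected with NL4-3/Vpr-GFP virus, with or without test compound at 1 µM, for 2 h. Nuclei were stained with DAPI 2 h post infection, and confocal microscopy imaged GFP. Cytosolic GFP dispersal marked entry; GFP puncta marked virus arrested at the cell or endosomal membrane. Uninfected DAPI-stained cells served as background.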

[6] = Selectivity index, ratio of CC50 for human MT4 cells […] NL4-3 infected in human MT4 cells; assay type: toxicity, cell-based; details: MT4 cells and HIV1 NL4-3 infected MT4 cells, read-out: Ratio CC50/EC50
[7] = test system: Human immunodeficiency virus 1; assay: Potency index, ratio of EC50 for aloperine to EC50 for test compound for antiviral activity against HIV1 NL4-3 infected in human MT4 cells after 3 days by luciferase reporter gene assay; assay type: functional
[8] = Selectivity index, ratio of EC50 for antiviral activity against influenza A virus (A/Puerto Rico/8/1934(H1N1)) infected in MDCK cells to EC50 for antiviral activity against HIV1 NL4-3 infected in human MT4 cells

Chain of Envelope glycoprotein gp160 (Human immunodeficiency virus 1) (Q6QLK5 1-814): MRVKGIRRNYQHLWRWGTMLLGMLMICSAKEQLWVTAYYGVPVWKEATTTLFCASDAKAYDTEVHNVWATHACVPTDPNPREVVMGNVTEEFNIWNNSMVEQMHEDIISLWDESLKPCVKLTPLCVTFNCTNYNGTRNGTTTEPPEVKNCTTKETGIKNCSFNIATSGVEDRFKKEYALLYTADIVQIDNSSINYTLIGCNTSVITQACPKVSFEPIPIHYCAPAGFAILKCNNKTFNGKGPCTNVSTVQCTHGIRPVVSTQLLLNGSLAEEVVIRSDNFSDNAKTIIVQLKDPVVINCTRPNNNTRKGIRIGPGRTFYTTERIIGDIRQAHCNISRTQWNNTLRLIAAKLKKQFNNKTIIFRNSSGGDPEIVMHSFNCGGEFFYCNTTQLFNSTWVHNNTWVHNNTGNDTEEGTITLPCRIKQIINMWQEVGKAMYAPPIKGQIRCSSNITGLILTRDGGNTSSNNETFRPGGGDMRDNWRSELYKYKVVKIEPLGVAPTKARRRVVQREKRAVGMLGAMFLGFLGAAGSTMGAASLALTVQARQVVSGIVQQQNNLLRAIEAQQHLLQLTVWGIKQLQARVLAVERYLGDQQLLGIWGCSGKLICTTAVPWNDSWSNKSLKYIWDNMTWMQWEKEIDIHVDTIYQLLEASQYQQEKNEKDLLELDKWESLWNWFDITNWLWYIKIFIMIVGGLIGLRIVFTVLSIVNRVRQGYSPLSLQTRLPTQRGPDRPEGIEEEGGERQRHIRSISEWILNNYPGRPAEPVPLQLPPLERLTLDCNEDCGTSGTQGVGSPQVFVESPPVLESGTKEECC

Row | Compound | CC50 at 72 h [1] | pEC50 [2] | further results
1 | O=C(CCc1ccc(OC(F)(F)F)cc1)NCCCCN1CCCC2=C[C@H]3C[C@H](CN4CCCC[C@H]34)[C@@H]21 | > 40 µM | < 5.52 | –
2 | CC(C)(C)c1ccc(C(=O)NCCCCN2CCCC3=C[C@H]4C[C@H](CN5CCCC[C@H]45)[C@@H]32)cc1 | 12.9 µM | 5.67 | –
3 | O=C(Cc1ccc(OC(F)(F)F)cc1)NCCCCN1CCC[C@@H]2C[C@H]3C[C@H](CN4CCCC[C@H]34)[C@@H]21 | > 40 µM | 5.55 | –
4 | O=C(NCCCCN1CCCC2=C[C@H]3C[C@H](CN4CCCC[C@H]34)[C@@H]21)C(=O)c1ccc(C(F)(F)F)cc1 | > 40 µM | 6.00 | EC50 (Influenza A virus): Not Active; CC50 at 48 h [3]: > 80 µM
5 | CS(=O)(=O)c1ccc(CC(=O)NCCCCN2CCCC3=C[C@H]4C[C@H](CN5CCCC[C@H]45)[C@@H]32)cc1 | > 40 µM | < 5.52 | –
6 | O=S(=O)(NCCCCN1CCCC2=C[C@H]3C[C@H](CN4CCCC[C@H]34)[C@@H]21)c1ccc(OC(F)(F)F)cc1 | > 40 µM | < 5.52 | –
7 | O=C(NCCCCN1CCCC2=C[C@H]3C[C@H](CN4CCCC[C@H]34)[C@@H]21)c1ccc(C(=O)c2ccccc2)cc1 | > 40 µM | 6.01 | EC50 (Influenza A virus): Not Active; CC50 at 48 h [3]: 31.6 µM
8 | O=C(Cc1ccc(OC(F)(F)F)cc1)NCCCCN1CCC[C@H]2C[C@H]3C[C@H](CN4CCCC[C@H]34)[C@@H]21 | > 40 µM | 5.82 | –
9 | O=C(NCCCCN1CCCC2=C[C@H]3C[C@H](CN4CCCC[C@H]34)[C@@H]21)c1ccc(-c2cccs2)cc1 | 16.2 µM | < 5.52 | –
10 | O=C(NCCCCN1CCCC2=C[C@H]3C[C@H](CN4CCCC[C@H]34)[C@@H]21)c1ccc(-c2ccsc2)cc1 | 21.2 µM | 5.88 | –
11 | O=C(Cc1ccc(C(F)(F)F)cc1)NCCCCN1CCCC2=C[C@H]3C[C@H](CN4CCCC[C@H]34)[C@@H]21 | > 40 µM | 6.09 | EC50 (Influenza A virus): Not Active; CC50 at 48 h [3]: > 80 µM
12 | O=C(NCCCCN1CCCC2=C[C@H]3C[C@H](CN4CCCC[C@H]34)[C@@H]21)c1ccc(CNS(=O)(=O)C(F)(F)F)cc1 | > 40 µM | – | –
13 | O=C(Cc1ccc(S(=O)(=O)C(F)(F)F)cc1)NCCCCN1CCCC2=C[C@H]3C[C@H](CN4CCCC[C@H]34)[C@@H]21 | 28.8 µM | 6.92 | Activity [4]: Active; EC50 (Influenza A virus): Not Active; inhibition [5]: Active; CC50 at 48 h [3]: > 80 µM; selectivity ratio [6]: 240; Ratio EC50 [7]: 15
14 | O=C(NCCCCN1CCCC2=C[C@H]3C[C@H](CN4CCCC[C@H]34)[C@@H]21)c1ccc2c(c1)OCO2 | > 40 µM | < 5.52 | –
15 | O=C(Cc1ccc(S(=O)(=O)C(F)(F)F)cc1)NCCCCN1CCC[C@@H]2C[C@H]3C[C@H](CN4CCCC[C@H]34)[C@@H]21 | > 40 µM | < 5.52 | –
16 | O=C(NCCCCN1CCCC2=C[C@H]3C[C@H](CN4CCCC[C@H]34)[C@@H]21)C1CCC(C(F)(F)F)CC1 (some centres not stated) | > 40 µM | < 5.52 | –

Row | Compound | CC50 at 72 h [1] | pEC50 [2] | further results
17 | O=C(Cc1ccc2c(c1)OCO2)NCCCCN1CCCC2=C[C@H]3C[C@H](CN4CCCC[C@H]34)[C@@H]21 | > 40 µM | < 5.52 | –
18 | O=C(Cc1ccc(S(=O)(=O)CC(F)(F)F)cc1)NCCCCN1CCCC2=C[C@H]3C[C@H](CN4CCCC[C@H]34)[C@@H]21 | > 40 µM | < 5.52 | –
19 | O=C(Cc1ccc(Br)cc1)NCCCCN1CCCC2=C[C@H]3C[C@H](CN4CCCC[C@H]34)[C@@H]21 | > 40 µM | 5.88 | –
20 | O=C(NCCCCN1CCCC2=C[C@H]3C[C@H](CN4CCCC[C@H]34)[C@@H]21)c1ccc(S(=O)(=O)F)cc1 | 38.5 µM | – | –
21 | O=S(=O)(Cc1ccc(OC(F)(F)F)cc1)NCCCCN1CCCC2=C[C@H]3C[C@H](CN4CCCC[C@H]34)[C@@H]21 | 35.7 µM | < 5.52 | –
22 | O=C(Cc1ccc(SC(F)(F)F)cc1)NCCCCN1CCCC2=C[C@H]3C[C@H](CN4CCCC[C@H]34)[C@@H]21 | 23.8 µM | 6.74 | EC50 (Influenza A virus): Not Active; CC50 at 48 h [3]: 45.1 µM
23 | O=C(Cc1ccc(S(=O)(=O)C(F)(F)F)cc1)NCCCCN1CCC[C@H]2C[C@H]3C[C@H](CN4CCCC[C@H]34)[C@@H]21 | > 40 µM | < 5.52 | –
24 | O=C(Cc1ccc([S+]([O-])C(F)(F)F)cc1)NCCCCN1CCCC2=C[C@H]3C[C@H](CN4CCCC[C@H]34)[C@@H]21 (some centres not stated) | > 40 µM | 5.78 | –
25 | O=C(CC1CCC(F)(F)CC1)NCCCCN1CCCC2=C[C@H]3C[C@H](CN4CCCC[C@H]34)[C@@H]21 | > 40 µM | 5.71 | –
26 | CC(C)(C)c1ccc(CC(=O)NCCCCN2CCCC3=C[C@H]4C[C@H](CN5CCCC[C@H]45)[C@@H]32)cc1 | > 40 µM | 5.68 | –
27 | O=C(NCCCCN1CCCC2=C[C@H]3C[C@H](CN4CCCC[C@H]34)[C@@H]21)C1CCC(F)(F)CC1 | > 40 µM | 5.61 | –
28 | C1=C2CCCN[C@H]2[C@@H]2C[C@H]1[C@H]1CCCCN1C2 | > 86 µM | – | Ratio EC50 [8]: 7; CC50 at 48 h [3]: > 80 µM
29 | O=C(Cc1ccc(OC(F)(F)F)cc1)NCCCCN1CCCC2=C[C@H]3C[C@H](CN4CCCC[C@H]34)[C@@H]21 | – | – | pEC50 (Influenza A virus; Influenza A virus, A/Puerto Rico/8/1934(H1N1), MDCK, 48 h, read-out: EC50): 4.72; CC50 at 48 h [3]: > 80 µM
30 | O=C(NCCCCN1CCCC2=C[C@H]3C[C@H](CN4CCCC[C@H]34)[C@@H]21)c1ccc(S(=O)(=O)C(F)(F)F)cc1 | > 40 µM | 6.26 | EC50 (Influenza A virus): Not Active; CC50 at 48 h [3]: > 80 µM
31 | O=C(NCCCCN1CCCC2=C[C@H]3C[C@H](CN4CCCC[C@H]34)[C@@H]21)c1ccc(C(F)(F)F)c(F)c1 | > 40 µM | 5.65 | –
